IC50 and inhibition data for 2 compounds are collected here from ChEMBL document CHEMBL3352402, “Pharmacological evaluation and docking studies of α,β-unsaturated carbonyl based synthetic compounds as inhibitors of secretory phospholipase A₂, cyclooxygenases, lipoxygenase and proinflammatory cytokines” (Bioorg Med Chem, 2014).

A short description of assay [1]: Inhibition of sPLA2-V (unknown origin) using substrate 1,2-bis(heptanoylthio)-glycerophosphocholine by Ellman's method based photometric assay. More on the design: species or system Homo sapiens.
In assay [2] the target is Lipoxygenase (Glycine max) (UniProt Q39829). The assay is described as follows: (§1) Inhibition of soybean lipoxygenase after 5 mins by colorimetric assay. An outline of the steps: (§2)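 Purified soybean lipoxygenase resuspended in 0.1 M Tris-HCl, pH 7. Enzyme plus test sample was started with substrate (dissolved in KOH, diluted to 1 mM) at room temperature for 5 min. Chromogen was added for 5 min to stop the reaction, then absorbance read at 490 nm. Activity is relative to enzyme plus substrate alone.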

The next assay has as its target Lipoxygenase (Glycine max, UniProt Q39829). The description is as §1. An outline of the steps: as §2
The target of assay [3] is T1, Prostaglandin G/H synthase 1 (Ovis aries, UniProt P05979).
T1 sequence (P05979 whole entry): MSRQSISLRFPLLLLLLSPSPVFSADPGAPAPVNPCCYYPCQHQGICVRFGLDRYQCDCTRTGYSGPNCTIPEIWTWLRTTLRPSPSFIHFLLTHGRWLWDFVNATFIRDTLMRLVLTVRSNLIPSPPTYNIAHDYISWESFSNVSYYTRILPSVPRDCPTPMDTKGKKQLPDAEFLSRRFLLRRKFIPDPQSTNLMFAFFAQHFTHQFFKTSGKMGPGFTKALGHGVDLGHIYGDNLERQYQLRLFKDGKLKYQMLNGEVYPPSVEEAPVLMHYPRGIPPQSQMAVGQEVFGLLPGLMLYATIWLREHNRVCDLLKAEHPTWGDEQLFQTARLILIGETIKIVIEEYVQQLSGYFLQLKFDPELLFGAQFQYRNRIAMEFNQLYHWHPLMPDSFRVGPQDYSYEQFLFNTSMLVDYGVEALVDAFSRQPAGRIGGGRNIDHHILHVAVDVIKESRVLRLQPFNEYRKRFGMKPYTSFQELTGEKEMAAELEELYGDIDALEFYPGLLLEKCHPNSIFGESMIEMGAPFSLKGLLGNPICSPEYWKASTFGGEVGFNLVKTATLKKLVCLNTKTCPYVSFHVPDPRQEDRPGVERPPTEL
As to the kind of experiment: Inhibition of ovine COX1 using arachidonic acid substrate assessed as PGE2 production ELISA method after 2 mins.

Assay [4] addresses Lipoxygenase (Glycine max) (UniProt Q39829). The assay is described as follows: Inhibition of soybean lipoxygenase at 40 ug/mL after 5 mins by colorimetric assay.
For assay [5], the target named is T2, Prostaglandin G/H synthase 2 (Homo sapiens, UniProt P35354).
T2 sequence (P35354 whole entry): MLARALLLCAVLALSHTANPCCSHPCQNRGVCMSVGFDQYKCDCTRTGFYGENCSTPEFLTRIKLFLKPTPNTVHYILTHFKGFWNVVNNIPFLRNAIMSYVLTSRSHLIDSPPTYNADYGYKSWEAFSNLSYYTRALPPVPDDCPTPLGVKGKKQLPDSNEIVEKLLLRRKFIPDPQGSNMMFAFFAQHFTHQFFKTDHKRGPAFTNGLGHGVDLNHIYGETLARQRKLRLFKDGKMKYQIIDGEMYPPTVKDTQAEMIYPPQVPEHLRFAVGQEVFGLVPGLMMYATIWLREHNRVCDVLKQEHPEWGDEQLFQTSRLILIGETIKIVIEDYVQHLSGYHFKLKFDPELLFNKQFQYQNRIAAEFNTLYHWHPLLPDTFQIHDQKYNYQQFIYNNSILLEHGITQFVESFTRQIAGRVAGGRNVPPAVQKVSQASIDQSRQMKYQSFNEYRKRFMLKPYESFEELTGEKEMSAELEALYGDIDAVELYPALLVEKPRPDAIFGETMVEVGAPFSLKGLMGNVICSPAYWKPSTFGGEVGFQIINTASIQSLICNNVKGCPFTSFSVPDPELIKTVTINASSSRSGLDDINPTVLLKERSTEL
The assay is described as follows: Inhibition of human recombinant COX2 using arachidonic acid substrate assessed as PGE2 production ELISA method after 2 mins.

Consider `CCOC(OCC)c1ccc(/C=C/C(=O)C2CCc3ccccc3C2=O)cc1` (stereo unspecified), for which the IC50 in assay [1] was 27.7 µM; against Lipoxygenase it was 52.2 µM; in assay [3], 1.12 µM; in assay [5], 13.3 µM. The inhibition in assay [2] and in assay [4] was 69.5% each time.
For the compound `COc1cc(/C=C/C(=O)CC(=O)/C=C/c2ccc(O)c(OC)c2)ccc1O` [CURCUMIN], the IC50 was determined as 10.1 µM in assay [1], 59.5 µM against Lipoxygenase and 29.7 µM in assay [3]. In addition, the inhibition result in assay [2] was “Dose-dependent effect”; in assay [4], 68.3%.
